Test results as given in ChEMBL document CHEMBL1145426, “Albumin binding of short cationic antimicrobial micropeptides and its influence on the in vitro bactericidal effect” (J Med Chem, 2007).
Converted amounts (≈) assume the structure as drawn. Where a SMILES comes first, the peptide text is derived from it. [ ]: non-standard residue; d: D form. The star is where a group is joined. Bip = N[C@@H](Cc1ccc(-c2ccccc2)cc1)C(=O)O; NHPhenethyl = c1ccc(CCN*)cc1; NHBn = c1ccc(CN*)cc1; NHiPr = CC(C)N*

Tests used:
Staphylococcus aureus [1] = experiment: Antibacterial activity against Staphylococcus aureus ATCC 25923 by microdilution method; assay type: functional
Summary of the method: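 Standard broth microdilution MIC against S. aureus ATCC 25923, without albumin. Run in triplicate.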

Staphylococcus aureus [2] = experiment: Antibacterial activity against Staphylococcus aureus ATCC 25923 in presence of BSA 1 by microdilution method; assay type: functional
Summary of the method: (§1)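 Standard broth microdilution MIC against S. aureus ATCC 25923 with albumin in the assay at 0.55 mM. Albumin grades: BSA I, essentially fatty acid and globulin free, ≥99%. BSA II ≥96%. HSA I, essentially fatty acid free, ~99%. HSA II ≥96%. Run in duplicate.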

[3] = Binding affinity to BSA 1 by isothermal titration calorimetry; design: species or system Bos taurus
Summary of the method: (§2)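 ITC at 25 °C with 1 mL cell. Peptide (2.1 mM) injected in 20 aliquots of 5 µL, 400 s apart, into stirred (200 rpm) albumin (0.11 mM) in 50 mM Tris-HCl, 10 mM CaCl₂, pH 8.2. Dilution heats from peptide-into-buffer titrations were subtracted. First injection excluded. Isotherm fitted to a one-site model; KD = 1/Ka.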

[4] = Binding affinity to HSA 1 by isothermal titration calorimetry; design: species or system Homo sapiens; summary of the method: as §2
[5] = Binding affinity to HSA 2 by isothermal titration calorimetry; design: species or system Homo sapiens; summary of the method: as §2
[6] = Binding affinity to BSA 2 by isothermal titration calorimetry; design: species or system Bos taurus; summary of the method: as §2
Staphylococcus aureus [7] = experiment: Antibacterial activity against Staphylococcus aureus ATCC 25923 in presence of HSA 1 by microdilution method; assay type: functional; summary of the method: as §1
Staphylococcus aureus [8] = experiment: Antibacterial activity against Staphylococcus aureus ATCC 25923 in presence of HSA 2 by microdilution method; assay type: functional; summary of the method: as §1
Staphylococcus aureus [9] = experiment: Antibacterial activity against Staphylococcus aureus ATCC 25923 in presence of BSA 2 by microdilution method; assay type: functional; summary of the method: as §1

**Q.** Which MIC (Staphylococcus aureus [1]) does the source give for `C[C@H](CNC(=O)[C@H](CCCNC(=N)N)NC(=O)[C@H](Cc1ccc(-c2ccccc2)cc1)NC(=O)[C@@H](N)CCCNC(=N)N)c1ccccc1` here?
**A.** 4 µg/mL (≈ 5.96 µM)

**Q.** What about the MIC (Staphylococcus aureus [2]) of the same compound?
**A.** 31 µg/mL

**Q.** And the Kd [3]?
**A.** 12.4 µM

**Q.** Which results are given for `CN(Cc1ccccc1)C(=O)[C@H](CCCNC(=N)N)NC(=O)[C@H](Cc1ccc(-c2ccccc2)cc1)NC(=O)[C@@H](N)CCCNC(=N)N`?
**A.** MIC (Staphylococcus aureus [1]): 7 µg/mL (≈ 10.7 µM); MIC (Staphylococcus aureus [2]): 38 µg/mL; Kd [3]: 6.7 µM

**Q.** Which results are given for `C[C@@H](CNC(=O)[C@H](CCCNC(=N)N)NC(=O)[C@H](Cc1ccc(-c2ccccc2)cc1)NC(=O)[C@@H](N)CCCNC(=N)N)c1ccccc1`?
**A.** MIC (Staphylococcus aureus [1]): 4 µg/mL (≈ 5.96 µM); MIC (Staphylococcus aureus [2]): 31 µg/mL; Kd [3]: 12.2 µM

**Q.** For `N=C(N)NCCC[C@H](NC(=O)[C@H](Cc1ccc(-c2ccccc2)cc1)NC(=O)[C@@H](N)CCCNC(=N)N)C(=O)NCCCc1ccccc1`, which MIC (Staphylococcus aureus [1]) is on record?
**A.** 2 µg/mL (≈ 2.98 µM)

**Q.** What about the MIC (Staphylococcus aureus [2]) of the same compound?
**A.** 25 µg/mL

**Q.** And the Kd [3]?
**A.** 22.2 µM

**Q.** For `N=C(N)NCCC[C@H](NC(=O)[C@H](Cc1ccc(-c2ccccc2)cc1)NC(=O)[C@@H](N)CCCNC(=N)N)C(=O)N(Cc1ccccc1)Cc1ccccc1`, which MIC (Staphylococcus aureus [1]) is on record?
**A.** 2 µg/mL (≈ 2.73 µM)

**Q.** What about the MIC (Staphylococcus aureus [2]) of the same compound?
**A.** 13 µg/mL

**Q.** And the Kd [3]?
**A.** 10 µM

**Q.** And the Kd [4]?
**A.** 10.4 µM

**Q.** What about the Kd [5] of the same compound?
**A.** 15.9 µM

**Q.** And the Kd [6]?
**A.** 12.3 µM

**Q.** And the MIC (Staphylococcus aureus [7])?
**A.** 6 µg/mL

**Q.** And the MIC (Staphylococcus aureus [8])?
**A.** 11 µg/mL

**Q.** What about the MIC (Staphylococcus aureus [9]) of the same compound?
**A.** 6 µg/mL

**Q.** What does the source list for `CCN(Cc1ccccc1)C(=O)[C@H](CCCNC(=N)N)NC(=O)[C@H](Cc1ccc(-c2ccccc2)cc1)NC(=O)[C@@H](N)CCCNC(=N)N`?
**A.** MIC (Staphylococcus aureus [1]): 5 µg/mL (≈ 7.45 µM); MIC (Staphylococcus aureus [2]): 38 µg/mL; Kd [3]: 17.3 µM

**Q.** Which MIC (Staphylococcus aureus [1]) does the source give for `N=C(N)NCCC[C@H](NC(=O)[C@H](Cc1ccc(-c2ccccc2)cc1)NC(=O)[C@@H](N)CCCNC(=N)N)C(=O)NCc1ccccc1` (H-Arg-[Bip]-Arg-NHBn) here?
**A.** 5 µg/mL (≈ 7.78 µM)

**Q.** What about the MIC (Staphylococcus aureus [2]) of the same compound?
**A.** 47 µg/mL

**Q.** And the Kd [3]?
**A.** 4.3 µM

**Q.** And the Kd [4]?
**A.** 15.7 µM

**Q.** And the Kd [5]?
**A.** 15.5 µM

**Q.** What about the Kd [6] of the same compound?
**A.** 13 µM

**Q.** And the MIC (Staphylococcus aureus [7])?
**A.** 40 µg/mL

**Q.** And the MIC (Staphylococcus aureus [8])?
**A.** 80 µg/mL

**Q.** What about the MIC (Staphylococcus aureus [9]) of the same compound?
**A.** 30 µg/mL

**Q.** Which results are given for `N=C(N)NCCC[C@H](NC(=O)[C@H](Cc1ccc(-c2ccccc2)cc1)NC(=O)[C@@H](N)CCCNC(=N)N)C(=O)NCCc1ccccc1` (H-Arg-[Bip]-Arg-NHPhenethyl)?
**A.** MIC (Staphylococcus aureus [1]): 4 µg/mL (≈ 6.09 µM); MIC (Staphylococcus aureus [2]): 47 µg/mL; Kd [3]: 11.1 µM

**Q.** Which MIC (Staphylococcus aureus [1]) does the source give for `CC(C)NC(=O)[C@H](CCCNC(=N)N)NC(=O)[C@H](Cc1ccc(-c2ccccc2)cc1)NC(=O)[C@@H](N)CCCNC(=N)N` (H-Arg-[Bip]-Arg-NHiPr) here?
**A.** 47 µg/mL (≈ 79 µM)

**Q.** What about the MIC (Staphylococcus aureus [2]) of the same compound?
**A.** 110 µg/mL

**Q.** And the Kd [3]?
**A.** 14.1 µM

**Q.** What about the Kd [4] of the same compound?
**A.** 10.8 µM

**Q.** What about the Kd [5] of the same compound?
**A.** 18.2 µM

**Q.** And the Kd [6]?
**A.** 14.5 µM

**Q.** And the MIC (Staphylococcus aureus [7])?
**A.** 113 µg/mL

**Q.** And the MIC (Staphylococcus aureus [8])?
**A.** 100 µg/mL

**Q.** What about the MIC (Staphylococcus aureus [9]) of the same compound?
**A.** 80 µg/mL
